CAL PDZ FP-1 = CAL PDZ peptide-binding inhibitors, primary screen, biochemical, fluorescence polarization, Cer-tagged CAL PDZ, HTS. Golgi-associated PDZ and coiled-coil motif-containing protein (Homo sapiens), Q9HD26. purified CAL PDZ, TMR-peptide fluorescence polarization, 1 h. inhibition, % at 20 µM. 0.02% of 330,000 active;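 active = highest replicate inhibition of at least 40%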;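 also: plate controls were DMSO neutral control wells for no effect and unlabeled competitor peptide control wells for full effect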
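Material – purified CerCALP PDZ construct · Detection – FP readout, S and P plane fluorescence · Measure – percent inhibition from loss of millipolarization · Controls – unlabelled peptide for full inhibition, DMSO wells as neutral · Probe or stimulus – TMR-labelled reporter peptide T*-PRC34 bound in PDZ groove · Times – 1 h at RT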
CAL PDZ FP-2 = untagged CAL PDZ binding inhibitors, primary screen, biochemical, fluorescence polarization, HTS; Golgi-associated PDZ and coiled-coil motif-containing protein (Homo sapiens), Q9HD26; purified CAL PDZ, TMR-peptide fluorescence polarization, 1 h; inhibition, % at 24.9 µM; 0.92% of 300,000 active; AID 602252, 2012;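 active = mean inhibition of at least 30% with at least half of replicates also reaching 30%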;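 also: 0% = DMSO neutral control and 100% = excess unlabeled competitor peptide PRC23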
ARNT TACC3 PPI = disruptors of ARNT/TACC3 protein interaction, primary screen, biochemical, AlphaScreen, single concentration; 0.66% of 390,000 active; inhibition, % at 9.99 µM; AlphaScreen His-ARNT PAS-B/GST-TACC3 binding, luminescence; TACC3 fragment carries E629A point mutation; AID 623870, 2012;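 active = mean inhibition of replicates at least 50% and at least half of replicates each reaching 50%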;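 also: 0% = complete ARNT plus TACC3 wells and 100% = ARNT alone without TACC3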
* = called active by the depositor; . = no result given. This is a sample that favours compounds with a hit; in the whole collection about 1.2% have one here.

SMILES	CAL PDZ FP-1	CAL PDZ FP-2	ARNT TACC3 PPI
CCOC(=O)c1cnc(-n2nc(C)cc2C)nc1NC	-2.3	-3.8	48.1*
CC(C)NC(=O)Nc1ccc2c(c1)CC(=O)N([C@H](C)CO)C[C@@H](C)[C@H](CN(C)S(=O)(=O)c1ccc(Cl)cc1)O2	.	.	0.1
CC=Cc1ccc2n(c1=O)C[C@@H]1[C@@H](CO)[C@H](C(=O)NCC)[C@H]2N1CC1CCOCC1 (mixture of isomers)	.	.	-7.5
O=C(Nc1cccc(F)c1)c1ccco1	53.6*	0.8	-1.6
O=c1ccc2cc3c([nH]c4ccc(Br)cc43)oc-2c1O	48.2*	4.5	16.8
C=CCNC(=O)[C@H]1[C@@H]2C(=O)O[C@@H](c3ccccc3)[C@@H](c3ccccc3)N2[C@@H](c2ccc(O)cc2)[C@]12C(=O)Nc1ccc(C#CC3=CCCCC3)cc12	.	.	21.1
CC(CNC(=O)COc1ccccc1)OC(=O)Nc1cccc(Cl)c1 (stereo not given)	-2.5	-2.9	-9.9
CN(C)C(=O)CCc1ccc2c3c([nH]c2c1)[C@]1(CCC2CCCC2)[C@@H](C(=O)N2CCOCC2)C[C@H](CC(=O)NCCN2CCOCC2)C(=O)N1CC3	0.1	-5.6	-0.1
COc1ccc(-c2cnc3c(c2)C(=O)N([C@H](C)CO)C[C@@H](C)[C@@H](CN(C)C(=O)Cc2cccnc2)O3)cc1	.	.	-3.0
CCC(=O)N1[C@@H]2c3ccc(C4=CCCC4)c(=O)n3C[C@H]1[C@H](CO)[C@H]2C(=O)N[C@@H](C)c1ccccc1	.	.	-5.4
CN(Cc1c(F)cccc1Cl)C(=O)C1CC(=O)N(CCc2ccccc2)C1 (stereo not given)	5.0	78.2*	-3.4
Nc1ccc(Br)cc1C(=O)O	-2.4	-1.6	28.8
C[C@H]1CN([C@@H](C)CO)C(=O)c2cc(C#CCN(C)C)cnc2O[C@@H]1CN(C)C(=O)c1cnccn1	.	.	-3.9
O=C(Cc1ccccc1)N1C[C@H]2[C@@H](c3ccccc31)[C@H](CO)N2C(=O)c1cccc(F)c1	.	.	1.9
C[C@@H]1CN([C@@H](C)CO)C(=O)c2cc(-c3ccc(F)cc3)cnc2O[C@@H]1CN(C)Cc1ccccn1	.	.	5.4
C[C@@H]1CCCCO[C@H](CN(C)C(=O)Nc2ccc3c(c2)OCO3)[C@@H](C)CN([C@@H](C)CO)C(=O)c2cc(NS(C)(=O)=O)ccc2O1	.	.	3.7
CCNC(=S)N(CCN(C)C)Cc1cc2cc3c(cc2[nH]c1=O)OCO3	.	84.0*	-0.5
CC(=O)N(C)C[C@H]1OCc2ccccc2-c2ccccc2C(=O)N([C@H](C)CO)C[C@H]1C	.	.	-25.2
C[C@H]1CN([C@@H](C)CO)C(=O)Cc2cc(NC(=O)Nc3ccccc3)ccc2O[C@@H]1CN(C)C(=O)Nc1ccc2c(c1)OCO2	.	.	-26.7
COCCNC(=O)C[C@H]1CC[C@H](NC(=O)NC2CCCCC2)[C@@H](CO)O1	.	.	-6.5
CCOc1ccc2nc(/N=C/c3c(C)[nH]n(-c4ccc(C)cc4)c3=O)sc2c1	-1.3	0.2	32.3
CC(C)(C)c1cc(C(=O)NNc2cccc(Cl)c2)n(Cc2ccccc2)n1	-0.5	65.9*	4.9
C[C@H]1CN([C@@H](C)CO)C(=O)c2cc(NS(=O)(=O)c3cccs3)ccc2O[C@@H]1CN(C)C(=O)Nc1ccc(F)cc1	.	.	-1.9
COc1ccccc1OCC(=O)NCc1cccs1	-1.0	-2.0	45.3*
COCC(=O)N1C[C@@H]2[C@H](c3ccccc31)[C@@H](CO)N2C(=O)C1CCOCC1	.	.	2.8
SMILES	CAL PDZ FP-1	CAL PDZ FP-2	ARNT TACC3 PPI
COc1ccc(NC(=O)Nc2ccc3c(c2)C(=O)N([C@@H](C)CO)C[C@@H](C)[C@H](CN(C)CC2CCCCC2)O3)cc1	.	.	2.9
Cc1ccc(-n2c(=O)[nH]c3cc(C(=O)NC4CCN(Cc5ccccc5)CC4)ccc3c2=O)cc1	-0.5	38.0*	-5.2
O=C(Cc1ccccc1)N1CC[C@@H]2[C@H]1c1cc(Br)ccc1N[C@@H]2CO	.	.	0.2
CCOCCCNC(=O)CCCOc1ccccc1	-1.2	69.7*	-4.9
CCn1c(Cc2ccccc2)nnc1SCC(=O)Nc1ccc(OC)cc1	.	0.4	-3.2
O=C(Cn1cnc([N+](=O)[O-])n1)N/N=C/c1ccccc1O	0.0	0.0	75.3*
Cc1ccccc1Nc1nc(N)nc(CSc2ccc(F)cc2)n1	-1.1	.	1.6
O=C1NC(c2ccccn2)Nc2sc3c(c21)CCC3 (stereo not given)	-1.4	-0.9	65.0*
C[C@@H]1CCCCO[C@H](CN(C)S(=O)(=O)c2cn(C)cn2)[C@@H](C)CN([C@@H](C)CO)C(=O)c2cc(NS(=O)(=O)c3cn(C)cn3)ccc2O1	.	.	-1.9
C[C@@H]1CCCCO[C@H](CN(C)C(=O)Nc2ccc3c(c2)OCO3)[C@H](C)CN([C@H](C)CO)C(=O)c2cc(NC(=O)NC3CCCCC3)ccc2O1	.	.	2.5
COC(=O)C[C@H]1CC[C@H]2[C@H](COc3ccc(NC(=O)c4cscn4)cc3C(=O)N2C)O1	.	.	8.7
Cc1cc(NC(=O)c2c(Br)c(C)nn2C)no1	-0.3	82.7*	-5.6
Cc1ccccc1S(=O)(=O)N1[C@H](C#N)[C@H](c2ccc(C#CC3CCCCC3)cc2)[C@H]1CO	.	.	14.7
COc1ccc(NC(=O)Cn2nc(C)c3ccccc3c2=O)cc1	33.0	37.1*	-2.9
CCN1[C@@H]2c3ccc(C4=CCCCC4)c(=O)n3C[C@H]1[C@H](CO)[C@H]2C(=O)N1CCOCC1	.	.	16.0
O=C(COc1ccc2cc(Br)ccc2c1)N1CCOCC1	-1.3	102.5*	.
CCCCNC(=S)N1CCN(c2ccccc2Cl)CC1	0.8	74.9*	-0.3
Cc1c(NC(=O)COc2ccccc2Cl)c(=O)n(-c2ccccc2)n1C	-1.0	41.5*	1.8
C[C@H]1CN([C@@H](C)CO)C(=O)c2cc(C3=CCCC3)cnc2O[C@H]1CN(C)Cc1cccnc1	.	.	-3.2
O=C(NNC(=S)NC(=O)c1cccnc1)c1ccc(F)cc1	-0.1	-3.0	28.3
CC(C)(C)OC(=O)NCCC(=O)N/N=C/c1cccc2nccnc12	-0.7	.	4.3
Cc1ccc(OCC(=O)N2CCc3ccccc32)cc1	-2.3	0.4	-2.6
COC(=O)CCC(=O)OC1(C)C(=O)C=C2C=C(C3CC3)N(CCCCO)C=C2C1=O (stereo not given)	0.8	1.8	32.3*
O=C(CN1c2ccccc2Sc2ccccc21)NNC(=S)Nc1ccc(Cl)cc1	-0.4	.	0.3
COc1ccc(CNC(=O)CSc2cccc3cccnc23)cc1	-0.3	7.3	-3.0
SMILES	CAL PDZ FP-1	CAL PDZ FP-2	ARNT TACC3 PPI
CCCCCCC(=O)Nc1ccc(Br)cn1	-2.3	63.0*	-10.8
CNC[C@H]1Oc2cc(-c3cccnc3)ccc2S(=O)(=O)N([C@@H](C)CO)C[C@@H]1C	.	.	-1.7
C[C@H](CO)N1C[C@H](C)[C@@H](CN(C)C)Oc2cc(/C=C/c3ccccc3)ccc2S1(=O)=O	.	.	0.0
C[C@@H]1CN([C@@H](C)CO)C(=O)c2cccc(N(C)C)c2O[C@@H]1CN(C)Cc1ccc(-c2ccccc2)cc1	.	.	-0.1
CCOc1ccc2nc(/N=C/c3c(C)[nH]n(-c4ccccc4)c3=O)sc2c1	-1.0	-1.9	27.4*
COc1ccccc1C(=O)NNS(=O)(=O)c1ccc(F)cc1	0.4	-5.4	-11.7
